The source made the active and inactive calls. The rule behind the calls is not given here.
What was measured:
[1] = target: Pyruvate dehydrogenase kinase (Rattus norvegicus, UniProt Q63065+A6IPZ9+Q64536+O54937); assay: Inhibitory activity tested against Pyruvate Dehydrogenase Kinase (PDHK) receptor from rats.; assay type: protein assay
Method in brief: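 Commercial PDH complex used as the kinase-containing preparation. PDHK inhibition read spectrophotometrically as NADH production at 340 nm, measured with and without ATP. IC50 ± standard error, from purified substances.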

[2] = tested on: Rattus norvegicus; assay: In vivo %control of lactate in normal Sprague-Dawley rats after 2 hr at a dose of 100 umol/Kg; Not active; assay type: functional, organism-based
Method in brief: (§1)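 Male Sprague-Dawley rats, about 200 g, randomly assigned to groups (n = 6/group) and fasted 24 h. Single oral dose of compound in 0.5% carboxymethylcellulose/0.2% Tween-80 (1 mL/100 g), or vehicle alone. Blood taken 2 h post-dose into heparin/fluoride tubes; lactate measured on a biochemistry analyzer. Expressed as percent of vehicle control; groups compared by two-tailed unpaired t-test.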

[3] = species on record: Homo sapiens; assay: Effective concentration required to increase the oxidation of lactate in cellular assay using Human Skin Fibroblasts; assay type: functional
Method in brief: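 Human fibroblasts harvested with trypsin 2-4 days post-confluence and assayed in suspension ((3.5-5) × 10^5 cells per tube) with test compound or solvent control. Equilibrated at 37 °C, then started with DMEM-S containing 25 µM lactate and 0.2 µCi/mL d,l-[1-14C]lactate. Gassed with 95% O2/5% CO2 and shaken 25 min at 37 °C. Stopped with TCA; released 14CO2 trapped and counted by scintillation. EC50 ± standard error.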

[4] = tested on: Rattus norvegicus; assay: In vivo %control of lactate in normal Sprague-Dawley rats after 2 hr at a dose of 1 umol/Kg; assay type: functional
Method in brief: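 Male Sprague-Dawley rats, about 200 g, randomly assigned to groups (n = 6/group), fasted 24 h, then given compound orally in 0.5% carboxymethylcellulose with 0.2% Tween-80 (1 mL/100 g body weight) or vehicle alone. Blood drawn 2 h post-dose into heparin/fluoride tubes. Lactate measured on a dual-channel biochemistry analyzer and expressed as percent of vehicle control. Unpaired two-tailed t-test.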

[5] = tested on: Rattus norvegicus; assay: In vivo %control of lactate in normal Sprague-Dawley rats after 2 hr at a dose of 10 umol/Kg; assay type: functional; method in brief: as §1
[6] = tested on: Rattus norvegicus; assay: In vivo %control of lactate in normal Sprague-Dawley rats after 2 hr at a dose of 3 umol/Kg; assay type: functional; method in brief: as §1
[7] = tested on: Rattus norvegicus; assay: In vivo %control of lactate in normal Sprague-Dawley rats after 2 hr at a dose of 100 umol/Kg; assay type: functional; method in brief: as §1
[8] = tested on: Rattus norvegicus; assay: In vivo %control of lactate in normal Sprague-Dawley rats after 2 hr at a dose of 30 umol/Kg; assay type: functional; method in brief: as §1
[9] = tested on: Rattus norvegicus; assay: In vivo %control of lactate in normal Sprague-Dawley rats after 2 hr at a dose of 30 umol/Kg; not active; assay type: functional, organism-based; method in brief: as §1

SMILES	IC50 [1]	NA [2]	EC50 [3]	Control [4]	Control [5]	Control [6]	Control [7]	Control [8]	NA [9]
C[C@@H]1CN(C(=O)[C@@](C)(O)C(F)(F)F)CCN1C(=O)c1cccc2ccccc12	0.07 µM	inactive							
C[C@@H]1CN(C(=O)[C@@](C)(O)C(F)(F)F)[C@@H](C)CN1C(=O)c1ccc(C#N)cc1	0.016 µM		0.057 µM	87%	74%	90%			
O=C([O-])C(Cl)Cl.[Na+] [SODIUM DICHLOROACETATE]	> 1000 µM			70%					
C[C@@H]1CN(C(=O)[C@@](C)(O)C(F)(F)F)CCN1C(=O)c1ccc(C#N)cc1	0.079 µM		0.25 µM		90%		67%	60%	
C[C@@H]1CN(C(=O)[C@@](C)(O)C(F)(F)F)[C@@H](C)CN1Cc1ccccc1	0.082 µM								inactive

Reference: ChEMBL document CHEMBL1133665, “Secondary amides of (R)-3,3,3-trifluoro-2-hydroxy-2-methylpropionic acid as inhibitors of pyruvate dehydrogenase kinase” (J Med Chem, 2000)
